# In ChEMBL document CHEMBL6092204, “Synthesis of pyridyl pyrimidine hedgehog signaling pathway inhibitors and their antitumor activity in human pancreatic cancer” (Eur J Med Chem, 2024):
# pIC50: −log10 of the molar value. The source made the active and inactive calls. The calls are words filed in the database; no cut-off is given here.
# How the values were obtained:
# BXPC-3 [1] = test: Inhibition of cell migration in human BXPC-3 cells incubated for 24 hrs by wound healing assay; format: functional, cell-based; settings: dose 2.5-10 µM
# Procedure, shortened: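 Monolayers at 80-90% confluence were scratched with a cross and washed three times with PBS. Eight fields were imaged at 0 h. Cells were then incubated with compound in medium containing 2% FBS, and the same fields were re-imaged at 24 h (100×). Closure % = (area 0 h − area 24 h)/area 0 h × 100; n = 3.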
# BxPC-3 [2] = test: Antitumor activity aginst human BxPC-3 cells xenografted in BALB/c nude mouse assessed as tumor growth inhibition at 5 to 15 mg/kg, ip qd for 21 days; settings: dose 5-15 mg/kg, time 21.0 day
# [3] = Toxicity in BALB/c nude mouse xenografted with human BxPC-3 cells assessed as necrosis in kidneys at 5 to 15 mg/kg, ip qd for 21 days by H and E staining based analysis; settings: in vivo, 504 h
# [4] = biological target: Protein smoothened (Homo sapiens) (UniProt Q99835); test: Antagonist activity at Smo (unknown origin) transfected in HEK293T cells incubated for 2 hrs by BODIPY-Cyclopamine based competitive binding assay; format: cell-based; settings: filed as antagonist, dose 10-50 nM
# Protein smoothened (Homo sapiens), sequence (Q99835 whole entry): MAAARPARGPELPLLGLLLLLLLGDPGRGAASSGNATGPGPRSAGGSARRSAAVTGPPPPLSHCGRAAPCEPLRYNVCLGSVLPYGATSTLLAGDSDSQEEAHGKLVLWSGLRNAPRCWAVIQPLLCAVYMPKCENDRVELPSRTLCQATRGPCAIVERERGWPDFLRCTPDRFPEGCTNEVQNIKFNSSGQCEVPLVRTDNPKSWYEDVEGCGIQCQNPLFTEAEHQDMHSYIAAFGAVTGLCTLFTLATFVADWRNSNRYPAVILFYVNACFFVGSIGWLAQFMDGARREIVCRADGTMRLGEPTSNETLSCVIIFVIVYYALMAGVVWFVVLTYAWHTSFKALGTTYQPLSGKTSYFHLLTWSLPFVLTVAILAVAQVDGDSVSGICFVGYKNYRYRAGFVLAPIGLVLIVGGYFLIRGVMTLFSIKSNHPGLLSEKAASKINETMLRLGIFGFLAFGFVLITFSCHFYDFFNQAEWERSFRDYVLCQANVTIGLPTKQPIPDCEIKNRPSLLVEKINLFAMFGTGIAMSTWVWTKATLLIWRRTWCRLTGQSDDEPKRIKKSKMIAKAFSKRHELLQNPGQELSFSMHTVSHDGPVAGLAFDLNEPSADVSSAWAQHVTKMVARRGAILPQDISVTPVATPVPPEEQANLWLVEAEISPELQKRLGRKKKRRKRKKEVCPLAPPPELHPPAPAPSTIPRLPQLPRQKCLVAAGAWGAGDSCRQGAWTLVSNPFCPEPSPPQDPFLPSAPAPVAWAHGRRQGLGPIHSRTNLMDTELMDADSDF
# Procedure, shortened: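 […] cells stably transfected with a Smo plasmid, with expression confirmed by Western blot. Cells (2×10^4/well) were grown 24 h in poly-L-lysine-coated wells, then fixed with 4% paraformaldehyde and DAPI-stained. BODIPY-cyclopamine (100 nM) was added together with test compound for 2 h. Green fluorescence was imaged by fluorescence microscopy.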
# PANC-1 [5] = test: Induction of cell cycle arrest in human PANC-1 cells assessed as accumulation at G1 phase at 5 uM incubated for 48 hrs by PI/RNase staining based flow cytometry (reference value: 82.0 %); format: functional
# [6] = Toxicity in BALB/c nude mouse xenografted with human BxPC-3 cells assessed as necrosis in liver at 5 to 15 mg/kg, ip qd for 21 days by H and E staining based analysis; settings: in vivo, 504 h
# PANC-1 [7] = test: Induction of apoptosis in human PANC-1 cells assessed as late apoptotic cells at 2.5 uM incubated for 48 hrs by Annexin V-FITC/PI staining based flow cytometry (reference value: 2.74 %); format: functional
# PANC-1 [8] = test: Induction of cell cycle arrest in human PANC-1 cells assessed as accumulation at G1 phase at 10 uM incubated for 48 hrs by PI/RNase staining based flow cytometry (reference value: 82.0 %); format: functional
# [9] = Toxicity in BALB/c nude mouse xenografted with human BxPC-3 cells assessed as inflammatory infiltration in liver at 5 to 15 mg/kg, ip qd for 21 days by H and E staining based analysis; settings: in vivo, 504 h
# [10] = Toxicity in BALB/c nude mouse xenografted with human BxPC-3 cells assessed as necrosis in lung at 5 to 15 mg/kg, ip qd for 21 days by H and E staining based analysis; settings: in vivo, 504 h
# BXPC-3 [11] = test: Induction of cell cycle arrest in human BXPC-3 cells assessed as accumulation at G2 phase at 10 uM incubated for 48 hrs by PI/RNase staining based flow cytometry (reference value: 8.15 %); format: functional
# PANC-1 [12] = test: Induction of cell cycle arrest in human PANC-1 cells assessed as accumulation at G2 phase at 5 uM incubated for 48 hrs by PI/RNase staining based flow cytometry (reference value: 5.83 %); format: functional
# [13] = Toxicity in BALB/c nude mouse xenografted with human BxPC-3 cells assessed as cellular edema in lung at 5 to 15 mg/kg, ip qd for 21 days by H and E staining based analysis; settings: in vivo, 504 h
# [14] = Toxicity in BALB/c nude mouse xenografted with human BxPC-3 cells assessed as tissue fibrosis in heart at 5 to 15 mg/kg, ip qd for 21 days by H and E staining based analysis; settings: in vivo, 504 h
# PANC-1 [15] = test: Induction of cell cycle arrest in human PANC-1 cells assessed as accumulation at S phase at 2.5 uM incubated for 48 hrs by PI/RNase staining based flow cytometry (reference value: 7.58 %); format: functional
# [16] = Toxicity in BALB/c nude mouse xenografted with human BxPC-3 cells assessed as inflammatory infiltration in lung at 5 to 15 mg/kg, ip qd for 21 days by H and E staining based analysis; settings: in vivo, 504 h
# PANC-1 [17] = test: Induction of apoptosis in human PANC-1 cells assessed as viable cells at 5 uM incubated for 48 hrs by Annexin V-FITC/PI staining based flow cytometry (reference value: 93.2 %); format: functional; settings: read-out: Activity
# BXPC-3 [18] = test: Induction of cell cycle arrest in human BXPC-3 cells assessed as accumulation at G1 phase at 2.5 uM incubated for 48 hrs by PI/RNase staining based flow cytometry (reference value: 84.2 %); format: functional
# [19] = Toxicity in BALB/c nude mouse xenografted with human BxPC-3 cells assessed as inflammatory infiltration in heart at 5 to 15 mg/kg, ip qd for 21 days by H and E staining based analysis; settings: in vivo, 504 h
# [20] = Toxicity in BALB/c nude mouse xenografted with human BxPC-3 cells assessed as necrosis in heart at 5 to 15 mg/kg, ip qd for 21 days by H and E staining based analysis; settings: in vivo, 504 h
# BXPC-3 [21] = test: Induction of apoptosis in human BXPC-3 cells assessed as viable cells at 5 uM incubated for 48 hrs by Annexin V-FITC/PI staining based flow cytometry (reference value: 91.5 %); format: functional; settings: read-out: Activity
# [22] = Toxicity in BALB/c nude mouse xenografted with human BxPC-3 cells assessed as cellular edema in liver at 5 to 15 mg/kg, ip qd for 21 days by H and E staining based analysis; settings: in vivo, 504 h
# BXPC-3 [23] = test: Inhibition of Hh signaling pathway in human BXPC-3 cells assessed as reduction in Gli1 mRNA level incubated for 48 hrs by qRT-PCR analysis; format: cell-based; settings: dose 2.5-10 µM
# Procedure, shortened: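 Total RNA was extracted by column kit after 48 h treatment and checked spectrophotometrically. Gli1 and Ptch1 transcripts were quantified by real-time RT-qPCR with GAPDH as internal control. Results are fold change relative to the untreated group; three separate experiments.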
# BXPC-3 [24] = test: Antiproliferative activity against human BXPC-3 cells assessed as inhibition of cell viability incubated for 48 hrs by MTT assay; format: functional, cell-based; settings: BXPC-3, 48 h
# Procedure, shortened: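 Cells in log phase were seeded at 8,000-10,000/well and allowed to adhere overnight at 37 °C, 5% CO2. Compound from DMSO stock, diluted in medium, was applied for 48 h; controls got drug-free medium, blanks held medium only. MTT (5 mg/mL stock) 4 h, formazan dissolved in DMSO, A490 read. Viability was blank-corrected against untreated cells; IC50 came from a fitted curve; three separate experiments.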
# [25] = Toxicity in BALB/c nude mouse xenografted with human BxPC-3 cells assessed as inflammatory infiltration in spleen at 5 to 15 mg/kg, ip qd for 21 days by H and E staining based analysis; settings: in vivo, 504 h
smiles,measurement,setting,value
CN(C)Cc1ccc(NC(=O)c2ccc(Nc3nccc(-c4cccnc4)n3)cc2)cc1,inhibition,BXPC-3 [1],Dose-dependent-effect
same,inhibition,BxPC-3 [2],Active
same,Activity,[3],Non-toxic
same,Activity,[4],Dose-dependent-effect; Exhibited Fluorescence Quenching Activity Similar To Compound 1
same,Activity,PANC-1 [5],84.2%
same,Activity,[6],Non-toxic
same,Activity,PANC-1 [7],5.12%
same,Activity,PANC-1 [8],72.7%
same,Activity,[9],Non-toxic
same,Activity,[10],Non-toxic
same,Activity,BXPC-3 [11],2.98%
same,Activity,PANC-1 [12],8.15%
same,Activity,[13],Non-toxic
same,Activity,[14],Non-toxic
same,Activity,PANC-1 [15],7.73%
same,Activity,[16],Non-toxic
same,viability at 5 µM,PANC-1 [17],87.3%
same,Activity,BXPC-3 [18],72.7%
same,Activity,[19],Non-toxic
same,Activity,[20],Non-toxic
same,viability at 5 µM,BXPC-3 [21],85.5%
same,Activity,[22],Non-toxic
same,inhibition,BXPC-3 [23],Dose-dependent-effect
same,pIC50,BXPC-3 [24],5.45
same,Activity,[25],Non-toxic
